Test results as given in ChEMBL document CHEMBL1124310, “Antiinflammatory 2,6-di-tert-butyl-4-(2-arylethenyl)phenols” (J Med Chem, 1989).

Columns and labels:
[1] = test system: Rattus norvegicus; assay: Inhibitory activity against developing adjuvant-induced arthritis (Dev AA) in rat at 50 mg/kg concentration; type: functional
[2] = test system: Rattus norvegicus; assay: Inhibitory activity against developing adjuvant-induced arthritis (Dev AA) in rat at 5 mg/kg concentration; type: functional
[3] = target: T1, Polyunsaturated fatty acid 5-lipoxygenase (Homo sapiens) (UniProt P09917); assay: Inhibitory activity against lipoxygenase (LO) at 10 uM concentration
T1 sequence (whole entry): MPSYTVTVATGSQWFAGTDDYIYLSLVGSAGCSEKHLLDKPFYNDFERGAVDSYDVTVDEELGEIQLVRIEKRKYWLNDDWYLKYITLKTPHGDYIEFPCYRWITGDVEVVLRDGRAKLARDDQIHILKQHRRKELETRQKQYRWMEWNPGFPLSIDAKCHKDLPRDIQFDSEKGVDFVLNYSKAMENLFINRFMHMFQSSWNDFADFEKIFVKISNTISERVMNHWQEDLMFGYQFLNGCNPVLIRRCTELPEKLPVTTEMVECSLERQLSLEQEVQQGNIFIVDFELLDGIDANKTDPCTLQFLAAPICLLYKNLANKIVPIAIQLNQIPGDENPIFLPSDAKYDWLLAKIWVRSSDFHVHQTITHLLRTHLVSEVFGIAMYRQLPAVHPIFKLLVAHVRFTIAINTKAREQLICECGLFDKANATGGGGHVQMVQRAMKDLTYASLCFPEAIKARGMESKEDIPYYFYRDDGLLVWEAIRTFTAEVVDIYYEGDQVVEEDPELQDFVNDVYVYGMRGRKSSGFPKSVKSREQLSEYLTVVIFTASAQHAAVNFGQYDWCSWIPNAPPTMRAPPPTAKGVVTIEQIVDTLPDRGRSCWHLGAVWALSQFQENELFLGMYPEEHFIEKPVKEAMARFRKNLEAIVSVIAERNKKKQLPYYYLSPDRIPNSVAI
Outline: (§1)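 Human peripheral blood leukocytes (5 × 10^6/0.5 mL) in pH 7.2 phosphate buffer with 0.6 mM Ca2+ and 1.0 mM Mg2+ incubated with compound for 15 min at 37 °C with shaking. 5-HETE band area measured as % of total radioactivity. Inhibition = (1 − cmd/cntl) × 100; single determination in duplicate; ANOVA, p<0.05.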

[4] = target: T1, Polyunsaturated fatty acid 5-lipoxygenase (Homo sapiens); assay: Inhibitory activity against lipoxygenase (LO) at 1 uM concentration; outline: as §1
[5] = test system: Rattus norvegicus; assay: Inhibitory activity against developing adjuvant-induced arthritis (Dev AA) in rat at 25 mg/kg concentration; type: functional
[6] = target: T1, Polyunsaturated fatty acid 5-lipoxygenase (Homo sapiens); assay: Inhibitory activity against 5-lipoxygenase at 1 uM concentration; outline: as §1
[7] = target: T2, Cyclooxygenase (Homo sapiens, UniProt P35354+P23219); assay: Inhibitory activity against Prostaglandin G/H synthase at 10 uM concentration; type: protein assay
Outline: (§2)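 Human platelets (10^7/0.5 mL) in Ca2+-free pH 7 phosphate buffer incubated with compound for 15 min at 37 °C with shaking. Prostaglandin-thromboxane band areas measured as % of total radioactivity. Inhibition = (1 − cmd/cntl) × 100; single determination run in duplicate; ANOVA, p<0.05.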

[8] = target: T2, Cyclooxygenase; assay: Inhibitory activity against Prostaglandin G/H synthase at 1 uM concentration; type: protein assay; outline: as §2
[9] = target: T1, Polyunsaturated fatty acid 5-lipoxygenase (Homo sapiens); assay: Inhibitory activity against 5-lipoxygenase at 10 uM concentration; outline: as §1
[10] = target: T1, Polyunsaturated fatty acid 5-lipoxygenase (Homo sapiens); assay: Inhibitory activity against lipoxygenase (LO) at 1 uM concentration; % inhibition not statistically different from control; outline: as §1
[11] = organism: Rattus norvegicus; assay: Dose of compound to produce a 50% ulcerogenic response in rats was determined; type: functional
Outline: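 Ulcerogenic dose: value taken as the dose giving 50% response on a graded scale, 0% = no ulcers or redness in stomach or intestines, 100% = major lesions in both stomach and intestines. Method follows a cited procedure.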

[12] = test system: Rattus norvegicus; assay: Inhibitory activity against developing adjuvant-induced arthritis (Dev AA) in rat at 5 mg/kg concentration; decrease in paw volume statistically significant compared to control.; type: functional
[13] = organism: Rattus norvegicus; assay: Effective dose of compound to inhibit adjuvant-induced arthritis (Dev AA) in rat; type: functional
[14] = organism: Rattus norvegicus; assay: Effective dose of compound to inhibit established adjuvant arthritis (EstAA) in rat; type: functional
Outline: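 Arthritis induced in male Lewis rats with Mycobacterium butyricum adjuvant in the right hind footpad. Rats with arthritis established by day 14 after injection were selected, then dosed orally for 14 days. Noninjected paw volume measured by mercury displacement. % inhibition versus untreated arthritic controls.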

[15] = test system: Rattus norvegicus; assay: Effective dose of compound to inhibit carrageenan induced paw edema in rat was determined; type: functional
Outline: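 Male CD rats (150 ± 10 g), 10 per group. Compound or vehicle (1% acacia in water) given orally 1 h before subplantar injection of 0.1 mL 1% carrageenan in saline into the right hind paw. Paw volume measured by mercury displacement before dosing and 3 h after carrageenan; the difference is the edema volume.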

[16] = organism: Rattus norvegicus; assay: Effective dose of compound to inhibit acetic acid induced writhing in rat was determined; type: functional

Row | Structure (SMILES) | inhibition in vivo at 50 mg/kg [1] [%] | inhibition [3] [%] | inhibition [4] [%] | inhibition [6] [%] | inhibition [7] [%] | inhibition [8] [%] | inhibition [9] [%] | also measured
1 | CC(C)(C)c1cc(/C=C/c2ccccn2)cc(C(C)(C)C)c1O | 74 | 88 | 34 |  |  |  |  | inhibition in vivo at 5 mg/kg [2]: 36%
2 | CC(C)(C)c1cc(CCc2cccnc2)cc(C(C)(C)C)c1O |  | 63 | 13 |  |  |  |  | inhibition in vivo at 25 mg/kg [5]: 3%
3 | CC(C)(C)c1cc(/C=C/c2ccc(F)cc2)cc(C(C)(C)C)c1O | 58 |  |  | 23 | 70 | 52 | 46 | 
4 | CCC(C)(C)c1cc(/C=C/c2cccnc2)cc(C(C)(C)CC)c1O |  |  | 27 |  |  |  |  | inhibition in vivo at 25 mg/kg [5]: 50%
5 | CC(C)(C)c1cc(C/C=C/c2cccs2)cc(C(C)(C)C)c1O |  | 49 |  |  |  |  |  | inhibition [10]: 7%
6 | Oc1ccc(/C=C/c2cccnc2)cc1 |  |  |  |  | 5 | 28 | 41 | 
7 | CC(C)(C)c1cc(/C=C/c2ccc(Cl)c(Cl)c2)cc(C(C)(C)C)c1O | 10 |  |  | 18 | -5 | -16 | 3 | 
8 | CC(C)(C)c1cc(/C=C/c2cccc(C(F)(F)F)c2)cc(C(C)(C)C)c1O | 0 | 22 |  | 19 | 18 | 9 |  | 
9 | CC(C)(C)c1cc(/C=C/c2ccc[n+]([O-])c2)cc(C(C)(C)C)c1O |  |  |  | 21 | 73 | 24 | 59 | inhibition in vivo at 25 mg/kg [5]: 26%
10 | Cc1ccc(/C=C/c2cc(C(C)(C)C)c(O)c(C(C)(C)C)c2)cc1 | 97 |  |  | 6 | 52 | 12 | 27 | inhibition in vivo at 5 mg/kg [2]: 55%
11 | CC(C)(C)c1cc(/C=C2\CCOC2=O)cc(C(C)(C)C)c1O |  |  |  | 34 |  |  | 67 | inhibition in vivo at 5 mg/kg [2]: 39%; inhibition in vivo at 25 mg/kg [5]: 63%
12 | CC(C)(C)c1cc(/C=C/c2ccccc2)cc(C(C)(C)C)c1O | 42 |  |  | 12 | 79 | 34 | 14 | 
13 | CC(C)(C)c1cc(C(=O)/C=C/c2ccsc2)cc(C(C)(C)C)c1O | 13 |  |  | 16 | 83 | 73 | 69 | 
14 | CCC(C)(C)c1cc(/C=C/c2cccs2)cc(C(C)(C)CC)c1O |  |  | 10 |  |  |  |  | inhibition in vivo at 25 mg/kg [5]: 40%
15 | CC(C)(C)c1cc(C(=O)/C=C/c2cccs2)cc(C(C)(C)C)c1O | 0 | 59 |  | 10 | 83 | 72 |  | 
16 | CC(C)(C)c1cc(/C=C/c2ccccc2C(=O)O)cc(C(C)(C)C)c1O |  |  |  | 10 | 53 | 21 |  | 

Row | Structure (SMILES) | inhibition in vivo at 50 mg/kg [1] [%] | inhibition [3] [%] | inhibition [4] [%] | inhibition [6] [%] | inhibition [7] [%] | inhibition [8] [%] | inhibition [9] [%] | also measured
17 | CC(C)(C)c1cc(/C=C/c2ccncc2)cc(C(C)(C)C)c1O | 0 | 6 |  |  |  |  |  | 
18 | CC(C)(C)c1cc(/C=C/c2ccc(Cl)cc2)cc(C(C)(C)C)c1O | 42 |  |  | 6 | 66 | 31 | 16 | 
19 | CC(C)(C)c1cc(/C=C/c2cccnc2)ccc1O |  | 81 | 29 |  |  |  |  | inhibition in vivo at 25 mg/kg [5]: 3%
20 | CC(C)(C)c1cc(/C=C/c2ccc(Cl)s2)cc(C(C)(C)C)c1O | 45 | 28 | 19 |  |  |  |  | 
21 | CC(C)c1cc(/C=C/c2cccnc2)cc(C(C)C)c1O |  | 87 | 73 |  |  |  |  | inhibition in vivo at 25 mg/kg [5]: 17%
22 | COc1ccc(/C=C/c2cc(C(C)(C)C)c(O)c(C(C)(C)C)c2)cc1 | 0 | 12 | 18 |  |  |  |  | 
23 | COc1ccc(/C=C/c2cc(C(C)(C)C)c(O)c(C(C)(C)C)c2)cc1OC | 26 | 20 | 12 |  |  |  |  | 
24 | CCOC(=O)/C(=C\c1cc(C(C)(C)C)c(O)c(C(C)(C)C)c1)c1cccnc1 | 24 |  |  | 23 | 78 | 54 | 83 | 
25 | CC(C)(C)c1cc(/C=C/c2cccnc2)cc(C(C)(C)C)c1O | 82 | 84 | 26 |  |  |  |  | UD50 [11]: 202 mg/kg; inhibition in vivo at 5 mg/kg [12]: 56%; ED50 [13]: 2.1 mg/kg; ED50 [14]: 4 mg/kg; ED50 [15]: 16.5 mg/kg; ED50 [16]: 3.9 mg/kg
26 | CC(C)(C)c1cc(/C=C/c2ccsc2)cc(C(C)(C)C)c1O | 62 | 81 | 9 |  |  |  |  | inhibition in vivo at 5 mg/kg [2]: 31%
27 | CC(C)(C)c1cc(/C=C/C(=O)c2cccs2)cc(C(C)(C)C)c1O | 8 |  |  | 39 | 75 | 44 | 84 | 
28 | CC(C)(C)c1cc(/C=C/C(=O)c2ccsc2)cc(C(C)(C)C)c1O | 0 | 91 |  | 53 | 80 | 56 |  | 
29 | CC(C)c1cc(/C=C/c2cccs2)cc(C(C)C)c1O |  |  | 82 |  |  |  |  | 
30 | Cc1cc(/C=C/c2cccnc2)cc(C(C)(C)C)c1O |  | 85 | 75 |  |  |  |  | inhibition in vivo at 25 mg/kg [5]: 22%
31 | CC(C)(C)c1cc(C(=O)c2cccs2)cc(C(C)(C)C)c1O [PRIFELONE] |  | 82 | 17 |  |  |  |  | inhibition in vivo at 5 mg/kg [2]: 24%; inhibition in vivo at 25 mg/kg [5]: 96%
